# CHRM4 agonist: CHRM4 agonism in calcium assay | P08173 | CHO-K1 hM4/Gqi5, Fluo-8 calcium fluorescence; vehicle 0%, full acetylcholine response 100% | activation, % at 3 µM | hit rate 0.14% among 360,000;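 active = activation above the run mean over all test wells plus 3 SD, cut at about 32% in these data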;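 also: peak over basal fluorescence ratio per well then scaled between controls; 0% = DMSO wells and 100% = acetylcholine at EC100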
# CHRM5 agonist: agonists of human muscarinic M5 receptor (CHRM5); CHO-K1 hM5 cells, Fluo-8 calcium fluorescence; 0% DMSO wells, 100% maximal acetylcholine response; activation, % at 3 µM; hit rate 0.19% among 360,000; AID 624037;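 active = activation above the run's mean over test compounds plus 3 SD, cut at about 23% in these data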;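 also: signal is peak over basal fluorescence ratio across the kinetic read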
# Target sequence (P08912 whole entry, looked up): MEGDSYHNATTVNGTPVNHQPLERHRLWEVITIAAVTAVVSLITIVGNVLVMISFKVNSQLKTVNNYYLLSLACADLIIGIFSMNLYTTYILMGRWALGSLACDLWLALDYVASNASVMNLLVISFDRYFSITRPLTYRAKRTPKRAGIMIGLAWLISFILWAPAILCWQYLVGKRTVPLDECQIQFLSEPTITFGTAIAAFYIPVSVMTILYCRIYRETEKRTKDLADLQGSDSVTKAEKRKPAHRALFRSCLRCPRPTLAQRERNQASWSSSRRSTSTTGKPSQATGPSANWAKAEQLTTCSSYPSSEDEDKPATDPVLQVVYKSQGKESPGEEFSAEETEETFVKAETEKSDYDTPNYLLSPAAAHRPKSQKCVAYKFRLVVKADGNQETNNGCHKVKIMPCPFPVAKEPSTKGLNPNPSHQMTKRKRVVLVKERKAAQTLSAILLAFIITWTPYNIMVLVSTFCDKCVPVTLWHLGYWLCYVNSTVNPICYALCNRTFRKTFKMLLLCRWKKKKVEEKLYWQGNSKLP
# M4 PAM: positive allosteric modulators of human muscarinic M4 receptor; P08173; activation, % at 3 µM; AID 624126; CHO-K1 hM4/Gqi5, Fluo-8 calcium fluorescence, ACh EC20; 0% = ACh EC20, 100% = maximal ACh; hit rate 0.4% among 360,000;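 active = activation above its plate's cutoff, the mean activation of sample wells plus 3 SD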
# M4 antag: antagonists of human muscarinic M4 receptor (CHRM4). hit rate 0.73% among 360,000. inhibition, % at 3 µM. P08173. AID 624125. CHO-hM4 cells, ACh EC80, Fluo-8 calcium fluorescence;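 active = inhibition above its plate's cutoff, the mean inhibition of sample wells plus 3 SD, cut at about 27% in these data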;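 also: 0% = acetylcholine EC80 with DMSO and 100% = DMSO without agonist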
# M5 antag: antagonists of human muscarinic M5 receptor (CHRM5) | hit rate 0.59% among 360,000 | CHO-hM5 cells, Fluo-8 calcium fluorescence, ACh EC80 | AID 624040 | inhibition, % at 3 µM | P08912;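 active = inhibition above a per-plate cutoff, the mean of that plate's test compounds plus 3 SD, cut at about 27% in these data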;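 also: 0% = acetylcholine EC80 with DMSO and 100% = DMSO without agonist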
# M5 PAM: positive allosteric modulators of human muscarinic M5 receptor; CHO-K1 hM5, Fluo-8 calcium, ACh EC20 PAM; 0% = ACh EC20, 100% = ACh EC100; activation, % at 3 µM; hit rate 0.3% among 360,000;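 active = activation above the run cutoff, the mean activation of all test compounds plus 3 SD, cut at about 18% in these data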
#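 Probe or stimulus: acetylcholine, EC20 level; Assay system: human M5 receptor in CHO-K1 cells; Schedule: compound preincubation 140 s before EC20 acetylcholine addition; Technique: intracellular calcium via Fluo-8 fluorescence; Dosing: single-point, 3 µM nominal; Read-out basis: percent activation from peak-over-basal fluorescence ratio, scaled EC20-to-EC100 acetylcholine; Repeats: one well per compound, no replicates.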
# Active calls of the source: *. Shown are actives, neighbours in structure and some others; about 1.8% of the full set was active somewhere.
SMILES,CHRM4 agonist,CHRM5 agonist,M4 PAM,M4 antag,M5 antag,M5 PAM
CC1Cc2ccccc2N1C(=O)CN1CCCCC1 (configuration not stated),17,0,-7,-2,7,-7
CC(C)NC(=O)N(O)C1N(C(C)C)C(=O)N(Cc2ccc3c(c2)OCO3)C1(C)C (configuration not stated),14,2,-22,30*,25,-19
CN(CC(=O)Nc1ccc(C#N)cc1)Cc1ccc(Cl)c(Cl)c1,6,-9,-17,43*,0,-22
O=C1NC(c2ccccc2)CCO1 (configuration not stated),1,-2,30*,-5,-4,9
CC(=O)c1cccc(OCc2cc(C(=O)N(C)Cc3cnccn3)no2)c1,3,1,5,-8,1,1
COc1ccc(N2CCN(C(=O)C(=O)c3cc(OC)c4ccccc4c3)CC2)cc1,13,5,-11,4,-4,-7
CN(C)CC/C=C1\c2cc(F)ccc2CSc2ccccc21,11,-2,-17,97*,98*,-18
CCN1CCN(CC(=O)Nc2ccc3c(c2)OCCO3)C(=O)C1=O,0,1,31*,-12,-4,-4
O=C(C[n+]1cc(-c2ccc(Cl)cc2)n2c1CCC2)Nc1nc(-c2ccccc2)cs1,4,-4,-4,-3,6,-1
CCN(C(=O)COC(=O)c1cc2ccccc2cc1OC)c1c(N)n(Cc2ccccc2)c(=O)[nH]c1=O,1,-1,22*,-13,11,1
CCCNC(=O)Cn1c(=O)/c(=C\c2ccc(-c3ccc([N+](=O)[O-])cc3)o2)s/c1=C\C(=O)C(C)(C)C,31,25*,-4,18,27,-7
CCN(C(=O)CN1C(=O)NC2(CCC(C)CC2)C1=O)C1CCCCC1 (configuration not stated),0,0,2,-7,-2,3
COc1ccc(N2CC(C(=O)Nc3c4c(nn3-c3ccc(OC)cc3)CS(=O)(=O)C4)CC2=O)cc1 (configuration not stated),0,-2,20*,-11,-15,-2
CC(C)N1C(=O)c2ccccc2NC(=O)C1C(=O)NC1CC1 (configuration not stated),1,-1,2,3,23,-9
CC1CCCCN1C(C(=O)O)c1ccccc1 (configuration not stated),0,-6,5,3,-11,1
Cn1nc(C(=O)NCc2ccco2)c2ccccc2c1=O,2,-1,23*,-2,3,-3
O=C(NCCCN1CCN(Cc2ccccc2)CC1)c1nnc(Cc2c(F)cccc2Cl)o1,0,-8,-21,13,-7,5
O=C(NCCCNC(=O)c1cnccn1)c1ccc(Cl)cc1,2,-3,1,0,17,0
CN(C)CCCNc1oc(/C=C/c2ccccc2)nc1C#N,1,3,4,-5,24,32*
Cc1c(CCOC(=O)c2cc([N+](=O)[O-])cc([N+](=O)[O-])c2)sc[n+]1CC(=O)c1ccccc1,1,-15,-9,4,3,4
CCNC(=O)C1(C)CCN(C(=O)c2ccc3c(c2)OCO3)C1 (configuration not stated),0,0,1,-9,8,-5
O=C(NCCCc1ccccc1)c1ccc(Br)o1,0,-4,31*,6,1,6
Cc1ccc(C(C)(C)C)c(OCCN2CCCC2)c1,2,-6,-31,17,14,-17
COc1ccc(NC(=O)C2(C)Cc3c(-c4cccc(C(F)(F)F)c4)ccnc3O2)cc1OC (configuration not stated),0,1,6,-18,-6,-6
